Experiments:
Staphylococcus aureus [1] = assay: Growth inhibition of Staphylococcus aureus MRSA252; type: organism-based; details: in vitro
How it was run: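 Compound alone was two-fold serially diluted in cation-adjusted Mueller-Hinton II broth containing 2.4% DMSO. Bacteria were inoculated at 5 × 10⁵ CFU mL⁻¹ and incubated at 36 °C for 16–20 h. The MIC was read in triplicate.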

Staphylococcus aureus [2] = assay: Potentiation of oxacillin-induced antibacterial activity against Staphylococcus aureus MRSA252 assessed as oxacillin MIC at 20 uM (reference value: 256 ug/ml); type: functional
Staphylococcus aureus [3] = assay: Potentiation of oxacillin-induced antibacterial activity against Staphylococcus aureus NRS386 assessed as oxacillin MIC at 20 uM; type: functional; details: USA700 NRS386
Staphylococcus aureus [4] = assay: Potentiation of oxacillin-induced antibacterial activity against Staphylococcus aureus MRSA252 assessed as fold reduction in oxacillin MIC at 20 uM relative to oxacillin alone; type: functional
Staphylococcus aureus [5] = assay: Potentiation of oxacillin-induced antibacterial activity against Staphylococcus aureus NRS70 assessed as oxacillin MIC at 20 uM; type: functional
Staphylococcus aureus [6] = assay: Potentiation of oxacillin-induced antibacterial activity against methicillin/oxacillin/tetracycline-resistant Staphylococcus aureus NRS100 assessed as oxacillin MIC at 20 uM; type: functional
How it was run: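 Oxacillin MIC measured with the synthetic potentiator held at a fixed 20 μM. Two-fold serial dilution in cation-adjusted Mueller-Hinton II broth containing 2.4% DMSO. Inoculum 5 × 10⁵ CFU mL⁻¹, incubated at 36 °C for 16–20 h. Run in triplicate.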

| Compound | growth inhibition (GI) (Staphylococcus aureus [1]) | MIC (Staphylococcus aureus [2]) [µg/mL] | MIC (Staphylococcus aureus [3]) [µg/mL] | fold change (FC) (Staphylococcus aureus [4]) | MIC (Staphylococcus aureus [5]) [µg/mL] | MIC (Staphylococcus aureus [6]) [µg/mL] |
| --- | --- | --- | --- | --- | --- | --- |
| COc1ccc(S(=O)(=O)N(CCO)c2ccccc2CN(C)C/C=C/c2ccc(Cl)cc2)cc1 | Non-Toxic | 128 | – | – | – | – |
| Cc1ccc(S(=O)(=O)N(CCO)c2ccccc2CN(C)C(=O)/C=C/c2ccco2)cc1 | Non-Toxic | ≥ 256 | – | – | – | – |
| CN(Cc1ccccc1)Cc1ccccc1N(CCO)S(=O)(=O)c1ccc(C(F)(F)F)cc1 | Non-Toxic | ≥ 256 | – | – | – | – |
| Cc1ccc(S(=O)(=O)N(CCO)c2ccccc2CN(C)C/C=C/c2ccc(Cl)cc2)cc1 | Non-Toxic | 32 | – | – | – | – |
| Cc1ccc(S(=O)(=O)N(CCO)c2ccccc2CN(C/C=C/c2ccc(Cl)cc2)CC(C)C)cc1 | Non-Toxic | 128 | – | – | – | – |
| CN(C/C=C/c1ccccc1)Cc1ccccc1N(CCO)S(=O)(=O)c1ccc(C(F)(F)F)cc1 | Non-Toxic | 32 | – | – | – | – |
| CN(Cc1ccccc1N(CCO)S(=O)(=O)c1ccsc1)C(=O)/C=C/c1ccc(Cl)cc1 | Non-Toxic | ≥ 256 | – | – | – | – |
| CC(=O)Nc1ccc(S(=O)(=O)N(CCO)c2ccccc2CN(C)C/C=C/c2ccc(Cl)cc2)cc1 | Non-Toxic | ≥ 256 | – | – | – | – |
| CN(C/C=C/c1ccc(Cl)cc1)Cc1ccccc1N(CCO)S(=O)(=O)c1ccc(C(F)(F)F)cc1 | Non-Toxic | 64 | – | – | – | – |
| CN(Cc1ccccc1N(CCO)S(=O)(=O)c1ccc([N+](=O)[O-])cc1)C(=O)/C=C/c1ccc(C(F)(F)F)cc1 | Non-Toxic | ≥ 256 | – | – | – | – |
| Cc1ccc(S(=O)(=O)N(CCO)c2ccccc2CN(C(=O)/C=C/c2ccc(C(F)(F)F)cc2)C(C)C)cc1 | Non-Toxic | ≥ 256 | – | – | – | – |
| Cc1ccc(S(=O)(=O)N(CCO)c2ccccc2CN(C)C(=O)/C=C/c2ccc(Br)s2)cc1 | Non-Toxic | ≥ 256 | – | – | – | – |
| CN(Cc1ccccc1N(CCO)S(=O)(=O)c1ccc(C#N)cc1)C(=O)/C=C/c1ccc(C(F)(F)F)cc1 | Non-Toxic | 32 | – | – | – | – |
| Cc1ccc(S(=O)(=O)N(CCO)c2ccccc2CN(C)C/C=C/c2ccc(Cl)c(Cl)c2)cc1 | Non-Toxic | 32 | – | – | – | – |
| Cc1ccc(S(=O)(=O)N(CCO)c2ccccc2CN(C)C/C=C/c2ccccc2)cc1 | Non-Toxic | ≥ 256 | – | – | – | – |
| CN(Cc1ccccc1NS(=O)(=O)c1ccc(F)cc1)C(=O)/C=C/c1ccc(C(F)(F)F)cc1 | Non-Toxic | ≥ 256 | – | – | – | – |
| COc1ccc(/C=C/C(=O)N(C)Cc2ccccc2N(CCO)S(=O)(=O)c2ccc(C)cc2)cc1 | Non-Toxic | ≥ 256 | – | – | – | – |
| COc1ccc(S(=O)(=O)N(CCO)c2ccccc2CN(C)C/C=C/c2ccccc2)cc1 | Non-Toxic | ≥ 256 | – | – | – | – |
| C=CCN(Cc1ccccc1N(CCO)S(=O)(=O)c1ccc(OC)cc1)C(C)C | Non-Toxic | ≥ 256 | – | – | – | – |
| CC(C)c1ccc(S(=O)(=O)N(CCO)c2ccccc2CN(C)C(=O)/C=C/c2ccc(C(F)(F)F)cc2)cc1 | Non-Toxic | 32 | – | – | – | – |
| Cc1ccc(S(=O)(=O)N(CCO)c2ccccc2CN(C)C(=O)/C=C/c2ccc(Cl)cc2Cl)cc1 | Non-Toxic | ≥ 256 | – | – | – | – |
| Cc1ccc(S(=O)(=O)N(CCO)c2ccccc2CN(C)C(=O)c2ccc(Cl)cc2)cc1 | Non-Toxic | ≥ 256 | – | – | – | – |
| CC(=O)Nc1ccc(/C=C/C(=O)N(C)Cc2ccccc2N(CCO)S(=O)(=O)c2ccc(C)cc2)cc1 | Non-Toxic | ≥ 256 | – | – | – | – |
| COc1ccc(S(=O)(=O)N(CCO)c2ccccc2CN(C/C=C/c2ccc(Cl)cc2)CC(C)C)cc1 | Non-Toxic | 128 | – | – | – | – |

| Compound | growth inhibition (GI) (Staphylococcus aureus [1]) | MIC (Staphylococcus aureus [2]) [µg/mL] | MIC (Staphylococcus aureus [3]) [µg/mL] | fold change (FC) (Staphylococcus aureus [4]) | MIC (Staphylococcus aureus [5]) [µg/mL] | MIC (Staphylococcus aureus [6]) [µg/mL] |
| --- | --- | --- | --- | --- | --- | --- |
| C=CCN(C)Cc1ccccc1N(CCO)S(=O)(=O)c1ccc(Cl)cc1 | Non-Toxic | ≥ 256 | – | – | – | – |
| Cc1ccc(S(=O)(=O)N(CCO)c2ccccc2CN(C(=O)/C=C/c2ccc(C(F)(F)F)cc2)C2CC2)cc1 | Non-Toxic | ≥ 256 | – | – | – | – |
| Cc1ccc(S(=O)(=O)N(CCO)c2ccccc2CN(C)C(=O)CCc2ccc(Cl)cc2)cc1 | Non-Toxic | ≥ 256 | – | – | – | – |
| CN(Cc1ccccc1N(CCO)S(=O)(=O)c1ccc(OC(F)(F)F)cc1)C(=O)/C=C/c1ccc(C(F)(F)F)cc1 | Non-Toxic | 32 | – | – | – | – |
| CN(C/C=C/c1ccc(Cl)cc1)Cc1ccccc1N(CCO)S(=O)(=O)c1ccc(Cl)cc1 | Non-Toxic | 16 | – | – | – | – |
| Cc1ccc(S(=O)(=O)N(CCO)c2ccccc2CN(C)C(=O)/C=C/c2ccc(F)cc2)cc1 | Non-Toxic | ≥ 256 | – | – | – | – |
| CN(C/C=C/c1ccc(Cl)cc1)Cc1ccccc1N(CCO)S(=O)(=O)Cc1ccccc1 | Non-Toxic | ≥ 256 | – | – | – | – |
| Cc1ccc(S(=O)(=O)N(CCO)c2ccccc2CN(C)C(=O)c2ccc3cc(Br)ccc3c2)cc1 | Non-Toxic | ≥ 256 | – | – | – | – |
| CN(Cc1ccccc1N(CCO)S(=O)(=O)c1ccc2c(c1)OCCO2)C(=O)/C=C/c1ccc(C(F)(F)F)cc1 | Non-Toxic | 64 | – | – | – | – |
| Cc1ccc(S(=O)(=O)N(CCO)c2ccccc2CN(C)C(=O)/C=C/c2ccc(Cl)cc2)cc1 | Non-Toxic | 2 | 4 | 128 | 8 | 2 |
| Cc1ccc(S(=O)(=O)N(CCO)c2ccccc2CN(C)C(=O)COc2ccc(Cl)cc2)cc1 | Non-Toxic | ≥ 256 | – | – | – | – |
| Cc1ccc(S(=O)(=O)N(CCO)c2ccccc2CN(C)C(=O)/C=C/c2ccc(Cl)c(Cl)c2)cc1 | Non-Toxic | 16 | – | – | – | – |
| CN(Cc1ccccc1N(CCO)S(=O)(=O)c1ccc(F)cc1)C(=O)/C=C/c1ccc(Cl)cc1 | Non-Toxic | 4 | 1 | 64 | 8 | 1 |
| CN(Cc1ccccc1N(CCO)S(=O)(=O)c1cccs1)C(=O)/C=C/c1ccc(Cl)cc1 | Non-Toxic | 256 | – | – | – | – |
| Cc1ccc(S(=O)(=O)N(CCO)c2ccccc2CN(C)C(=O)/C=C/c2ccc(-c3ccc(Cl)cc3)o2)cc1 | Non-Toxic | ≥ 256 | – | – | – | – |
| CCN(Cc1ccccc1N(CCO)S(=O)(=O)c1ccc(C)cc1)C(=O)/C=C/c1ccc(C(F)(F)F)cc1 | Non-Toxic | ≥ 256 | – | – | – | – |
| Cc1ccc(S(=O)(=O)N(CCO)c2ccccc2C(=O)N(C)C/C=C/c2ccc(Cl)cc2)cc1 | Non-Toxic | ≥ 256 | – | – | – | – |
| Cc1ccc(S(=O)(=O)N(CCO)c2ccccc2CN(C)C(=O)/C=C/c2cccnc2)cc1 | Non-Toxic | ≥ 256 | – | – | – | – |
| Cc1ccc(S(=O)(=O)N(CCO)c2cccc(CN(C)C(=O)/C=C/c3ccc(C(F)(F)F)cc3)c2)cc1 | Non-Toxic | ≥ 256 | – | – | – | – |
| Cc1ccc(S(=O)(=O)N(CCO)c2ccccc2CN(C)C(=O)/C=C/c2ccc(C(F)(F)F)cc2)cc1F | Non-Toxic | 4 | 8 | 64 | 16 | 2 |
| Cc1ccc(/C=C/C(=O)N(C)Cc2ccccc2N(CCO)S(=O)(=O)c2ccc(C)cc2)cc1 | Non-Toxic | 64 | – | – | – | – |
| CN(Cc1ccccc1N(CCO)S(=O)(=O)c1ccccc1)C(=O)/C=C/c1ccc(C(F)(F)F)cc1 | Non-Toxic | 4 | 2 | 64 | 16 | 2 |
| Cc1ccc(S(=O)(=O)N(CCO)c2ccccc2CNC(=O)/C=C/c2ccc(C(F)(F)F)cc2)cc1 | Non-Toxic | ≥ 256 | – | – | – | – |
| C=CCN(C)Cc1ccccc1N(CCO)S(=O)(=O)c1ccc(C)cc1 | Non-Toxic | ≥ 256 | – | – | – | – |

Reference: ChEMBL document CHEMBL4368884, “Structure-activity relationship of the cinnamamide family of antibiotic potentiators for methicillin-resistant Staphylococcus aureus (MRSA)” (Medchemcomm, 2018)
